OX1R antag-1: OX1R (human) antagonism. O43613. OX1R-expressing cells, FRET antagonist read-out. inhibition, % at 6.6 µM. actives 1.8% (n = 330,000); in the data active = inhibition mostly above about 38%, no sharp cut-off; inactive = mostly below about 40%
Target sequence (O43613 whole entry, looked up): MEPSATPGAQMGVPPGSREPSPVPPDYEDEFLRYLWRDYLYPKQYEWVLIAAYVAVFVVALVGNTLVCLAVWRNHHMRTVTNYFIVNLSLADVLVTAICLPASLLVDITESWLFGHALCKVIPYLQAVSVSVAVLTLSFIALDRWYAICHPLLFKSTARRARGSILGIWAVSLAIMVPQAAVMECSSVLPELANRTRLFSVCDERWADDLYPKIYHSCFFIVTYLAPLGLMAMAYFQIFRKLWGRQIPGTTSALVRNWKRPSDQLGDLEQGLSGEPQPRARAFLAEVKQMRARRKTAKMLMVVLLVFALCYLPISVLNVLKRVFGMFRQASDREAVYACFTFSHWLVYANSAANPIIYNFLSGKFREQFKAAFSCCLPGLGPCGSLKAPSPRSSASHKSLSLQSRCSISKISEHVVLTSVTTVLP
TRPML3 agonist: agonists of human TRPML3 channel | Q8TDD5 | HEK293 TRPML3-YFP, Fluo-8 calcium fluorescence; 100% = the carbachol control signal | activation, % at 3 µM | actives 0.29% (n = 220,000) | AID 1448;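 active = activation above its plate's cutoff, the mean activation of the plate's test wells plus 3 SD, cut at about 12% in these data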
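Test system – HEK293 line with stable expression of human TRPML3-YFP channel · Control set – carbachol 87 µM final as high control (100%), DMSO as low control (0%) · Signal – Fluo-8 calcium dye fluorescence, ex 470-495, em 515-575 nm · Incubation – 1-h 37 °C dye load, 5-s basal, 120-s post-compound reads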
CHO parental Ca: signal in parental CHO cells, OX1R antagonist counter-screen. parental CHO-K1, ATP-induced calcium, Fluo-8 fluorescence. inhibition, % at 5.6 µM. actives 0.63% (n = 330,000). AID 463079;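 active = inhibition above that plate's mean sample inhibition plus 3 SD, cut at about 26% in these data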
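Assay system – parental CHO cells · Reagent – ATP stimulus · Detection – intracellular calcium via Fluo-8 no-wash fluorescent dye · Evaluation – percent inhibition of ATP-evoked calcium rise, normalized to controls · Controls – ATP wells versus no-ATP DMSO wells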
TRPN1 ag: agonists of zebrafish TRPN1 channel; HEK293 zebrafish TRPN1-YFP, Fluo-8 calcium fluorescence; 100% = response to 87 µM carbachol; activation, % at 3 µM; actives 0.18% (n = 220,000); AID 1424;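 active = activation above its plate's cutoff, the mean activation of test wells on that plate plus 3 SD, cut at about 19% in these data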
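System: zebrafish TRPN1-YFP in HEK293 cells / Dosing: 3 µM single point / Timing: dye loading 1 h at 37 °C, then 30 min room temperature / Signal: Fluo-8 calcium fluorescence, excitation 470-495 nm, emission 515-575 nm / Read-out basis: percent activation from peak over basal fluorescence ratio, control-normalized / Control set: high carbachol 87 µM, low DMSO alone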
OX1R antag-2: human HCRTR1 antagonism; CHO/OX1R cells, Fluo-8 calcium fluorescence, orexin A; actives 0.43% (n = 330,000); AID 434989; inhibition, % at 5 µM; O43613;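 active = inhibition above its plate's threshold, mean inhibition of all tested compounds on the plate plus 3 SD, cut at about 37% in these data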
OX1R HTRF conf: OX1R (human) antagonism, HTRF confirmed | shares compounds with OX1R antag-1 | OX1R-expressing cells, HTRF antagonist assay | inhibition, % at 6.6 µM | actives 49% (n = 1,800); in the data active = inhibition above about 55%;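 also: CHO cells expressing OX1R stimulated with orexin A at about EC80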
CHO-K1 HTRF: counter-screen for OX1R antagonists: effect in parental CHO-K1 cells | AID 493232 | inhibition, % at 6.6 µM | actives 48% (n = 1,800) | HTRF counterscreen | shares compounds with OX1R antag-1; in the data active = inhibition above about 17%
Numbers stand for hits; n = inactive; x = not tested or not shown; + = active, no number. In the library only some 2.5% were active in any assay of this set; here they are far more common.

SMILES	OX1R antag-1	TRPML3 agonist	CHO parental Ca	TRPN1 ag	OX1R antag-2	OX1R HTRF conf	CHO-K1 HTRF
CCCNC(=O)COC(=O)c1cccnc1Nc1ccccc1F	n	n	n	n	n	x	x
O=C(Nc1cccc2cccnc12)c1cccc([N+](=O)[O-])c1	n	x	n	x	n	x	x
CC(Sc1ccc2c(c1)OCCO2)C(=O)Nc1ccc(N2CCOCC2)cc1 (stereo not given)	n	n	n	n	n	x	x
O=C(N=Nc1c(O)[nH]c2ccccc12)c1ccc2c(c1)OCO2	n	n	n	n	n	x	x
Cn1nc(-c2ccccn2)nc2c(=O)n(C)c(=O)nc1-2	+	n	n	n	n	91.1	97.5
O=C(Nc1ccccc1)c1ccc(S(=O)(=O)N2CCCCC2)cc1	n	n	n	n	n	x	x
COC(=O)[C@H]1C[C@@H]1[C@H](NS(=O)(=O)c1ccc2ccccc2c1)c1ccccc1	79	n	n	n	n	n	n
N/C(=N/OC(=O)c1ccccc1Cl)c1ncc([N+](=O)[O-])s1	n	n	n	n	n	x	x
Cc1cc(F)ccc1NCc1cc2c(cc1[N+](=O)[O-])OCO2	85	n	n	n	n	n	21
Cc1nc(NC(=O)c2ccccc2)sc1-c1csc(N)n1	96	n	n	n	n	92	n
O=C(N/N=C/c1ccncc1)c1cc([N+](=O)[O-])cc([N+](=O)[O-])c1	86	n	n	n	n	n	74
COc1ccc(-c2csc(Nc3ncccc3C)n2)cc1OC	84	n	n	n	n	73	n
COC(=O)[C@]1(Cc2ccccc2)N[C@H](CN(C)C(=O)Nc2ccc(Cl)cc2)[C@@H]2C(=O)N(C)C(=O)[C@@H]21	n	x	n	x	n	x	x
Cc1cccnc1NC(=O)c1ccc([N+](=O)[O-])o1	116	n	n	n	n	n	58
CCCCNC1=CC(=O)C(=O)c2ccccc21	161	n	n	n	n	88	101
CSc1nc2ccc(NC(=O)c3cc4ccccc4o3)cc2s1	84	n	n	n	n	91	n
C=CCn1c(=O)c(C#N)cc2c(=O)n3ccccc3nc21	137	n	n	n	n	n	34
O=C(CN1C2=NCCCN2c2ccccc21)c1ccc([N+](=O)[O-])cc1	87	n	n	n	n	58	62
COc1ccc(OC)c(NC(=O)COC(=O)COc2ccc(Nc3ccccc3)cc2)c1	n	x	n	x	n	x	x
O=C(CSc1n[nH]c(-c2ccccc2)n1)NC(=O)NCc1ccco1	82	n	n	n	n	n	n
COc1ccc(Br)cc1/C=C/C(=O)Nc1ccc(C)cc1	95	n	n	n	n	69	22
O=C1N=C(N2CCCC2)S/C1=C\c1ccccc1	147	n	n	n	n	58	27
CCC(=O)N1CCC2(CC1)Oc1ccc(F)cc1C(=O)C21CC(c2cccnc2)=NO1 (stereo not given)	78	x	n	x	n	n	n
CCN(CC)C(=O)CSc1nnc(-c2c[nH]c3ccccc23)o1	78	x	n	x	n	n	n
COC(=O)c1cc(=O)c2c(C)nc(C(Cl)(Cl)Cl)nc2[nH]1	79	n	n	n	n	n	n
SMILES	OX1R antag-1	TRPML3 agonist	CHO parental Ca	TRPN1 ag	OX1R antag-2	OX1R HTRF conf	CHO-K1 HTRF
Cc1ccc(C)[n+](CC(=O)N2CCCCC2)c1	x	n	x	n	x	x	x
COc1cc(/C=N/NC(=O)c2ccccc2O)ccc1OC(=O)CC1SC(=O)NC1=O (stereo not given)	96	n	n	n	n	n	n
CC(=O)c1cc(N2CCOCC2)ccc1[N+](=O)[O-]	x	n	x	n	x	x	x
COc1ccc(CCn2c(S)nc3ccccc3c2=O)cc1	n	x	n	x	n	x	x
O=C(NC(=S)Nc1nc(-c2ccccc2)cs1)c1ccco1	79	n	n	n	n	63	n
c1ccc(-c2c3ccccc3nc3[nH]c4ccccc4c23)cc1	n	n	n	n	n	x	x
CC(=O)NC(Cc1cccc(F)c1)C(=O)NC1CCN(C(=O)Nc2ccc(C)cc2)CC1 (stereo not given)	n	x	n	x	n	x	x
CCNC(=O)CC1C(=O)N(c2ccc(F)cc2)C(=O)N1CCc1ccc(OC)cc1 (stereo not given)	n	n	n	n	n	x	x
